Measured values: ChEMBL document CHEMBL5096237, “Orally Bioavailable Prodrugs of ψ-GSH: A Potential Treatment for Alzheimer's Disease” (J Med Chem, 2022)
Each block holds one molecule with its values, some of them ahead of it. The source made the active and inactive calls. No cut-off for these calls is given here.

Key:
[1] = Stability in CD-1 mouse assessed as half life at gastric phase of gastrointestinal tract at 1 uM measured upto 240 mins by LC-MS/MS analysis; assay type: ADME; settings: for t1/2: mouse, 4 h, 1 µM
In short: (§1)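 Compound at 1 μM final was incubated at 37 °C in plasma, brain homogenate, liver homogenate, simulated gastric fluid or simulated intestinal fluid. Aliquots taken at 0, 5, 15, 30, 60, 120 and 240 min were quenched with 3 volumes of acetonitrile containing 1% formic acid and centrifuged. Supernatants were analyzed by HPLC-UV (254 nm, after Fmoc-Cl derivatization) and/or LC-MS/MS to derive t1/2.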

[2] = Stability in CD-1 mouse assessed as half life at intestinal phase of gastrointestinal tract at 1 uM measured upto 240 mins by LC-MS/MS analysis; assay type: ADME; settings: for t1/2: mouse, 4 h, 1 µM; in short: as §1
[3] = Stability in CD-1 mouse plasma assessed as half life at 1 uM measured upto 240 mins by LC-MS/MS analysis; assay type: ADME, cell-free; settings: for t1/2: mouse, 4 h, 1 µM; for half-life at 1 µM: CD-1, mouse; in short: as §1
[4] = Stability in CD-1 mouse plasma at 250 mg/kg, po at 1 uM measured after 6 hrs by LC-MS/MS analysis; assay type: ADME, organism-based; settings: in vivo
[5] = Reversal of resistant against po dosed Abeta1-42 induced cognitive impairment in mouse assessed as reduction in repetitive arm entries (reference value: 3.22+/-0.27); assay type: organism-based; settings: in vivo
[6] = test system: Mus musculus; test: Anti-alzheimer activity against oral dosed mouse brain assessed as reduction in AGE level by immunohistochemical analysis; assay type: functional, organism-based
[7] = Stability in CD-1 mouse liver homogenate assessed as half life at 1 uM measured upto 240 mins by LC-MS/MS analysis; assay type: ADME, tissue-based
In short: (§2)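 Compound at 1 μM final was incubated at 37 °C in plasma, brain homogenate, liver homogenate, simulated gastric fluid or simulated intestinal fluid. Supernatants were analyzed by HPLC-UV (254 nm, after Fmoc-Cl derivatization) and/or LC-MS/MS to derive t1/2.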

[8] = test system: Mus musculus; test: Anti-alzheimer activity against APP/PS1 mouse model assessed as increase in spatial memory development at 500 mg/kg, po measured after 4 days by Morris water maze test; assay type: functional, organism-based; settings: time 4.0 day
[9] = test system: Mus musculus; test: Anti-alzheimer activity against APP/PS1 mouse model assessed as time spent in the target quadrant at 500 mg/kg, po measured after 4 days by Morris water maze test (reference value: 16.39+/-3.39%); assay type: functional; settings: time 4 day
[10] = test system: Mus musculus; test: Anti-alzheimer activity against APP/PS1 mouse model assessed as escape latency at 500 mg/kg, po measured after 4 days by Morris water maze test (reference value: 6.64+/-1.58 sec); assay type: functional; settings: time 4 day
[11] = test system: Mus musculus; test: Anti-alzheimer activity against APP/PS1 mouse model assessed as reduction in insoluble Abeta1-42 at 500 mg/kg, po […] by ELISA assay relative to control; assay type: functional; design: scale not given: the % may be the effect or the level left
In short: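 APP/PS1 mice, 3–4 months old, were gavaged with ψ-GSH 500 mg/kg or saline three times weekly for 12 weeks. Insoluble brain Aβ1–42 was quantified by sandwich ELISA and expressed as % of saline-treated APP/PS1 mice.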

[12] = Stability in CD-1 mouse brain homogenate assessed as half life at 1 uM measured upto 240 mins by LC-MS/MS analysis; assay type: ADME, tissue-based; in short: as §2
[13] = AUC in CD-1 mouse measured in per mg of brain tissue at 500 mg/kg, ip; assay type: ADME, organism-based; design: dose 500 mg/kg, route ip; settings: in vivo
In short: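 Male CD-1 mice, eight weeks old, N = 4 per time point. They received oral prodrug at 250 mg/kg, or ψ-GSH at 500 mg/kg i.p. for comparison. Blood and brain were taken at 2, 4 and 6 h. Brain was homogenized 1:5 (w/v) in DPBS. Plasma and homogenate were treated with 100 mM N-ethylmaleimide for 10 min at ambient temperature, deproteinized with 3% sulfosalicylic acid, then quantified by positive-ESI LC-MS/MS MRM, with ψ-GSH read as its NEM adduct.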

[14] = organism: Mus musculus; test: Anti-alzheimer activity against A-beta injected mouse assessed as reduction in microglial activation in dentate gyrase region by GFAP staining based analysis; assay type: functional, organism-based; settings: in the assay text read “Iba1 staining” for “GFAP staining”
In short: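 C57BL/6 mice were dosed with compound at 250 mg/kg once daily for 12 days; Aβ1–42 oligomers were given i.c.v. on day 4. Half-brains were fixed in 4% PFA for 24 h and sucrose-cryoprotected. 40 μm coronal sections, every 12th (4–6 sections), were immunostained for GFAP (astrocytes) or Iba1 (microglia) by ABC/DAB after antigen retrieval. Stained area fraction in dorsal hippocampus or dentate gyrus was measured stereologically at ×40.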

[15] = test system: Mus musculus; test: Anti-alzheimer activity against oral dosed mouse brain assessed as restoration of reduced GSH level by […]; assay type: functional, organism-based
In short: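 Brains from the i.c.v. Aβ1–42 mice were homogenized and deproteinized with metaphosphoric acid. After neutralization, samples were diluted in 50 mM MES (pH 6.0, 1 mM EDTA). GSH was measured by enzymatic recycling with DTNB, reading TNB absorbance at 412 nm.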

[16] = Reversal of resistant against ip dosed Abeta1-42 induced cognitive impairment in mouse assessed as reduction in repetitive arm entries (reference value: 3.22+/-0.27); settings: in vivo

SMILES: CC(=O)SC[C@H](NC(=O)NC[C@H](N)C(=O)O)C(=O)NCC(=O)O
- t1/2 [1]: 28.88 h
- t1/2 [2]: 5.02 h
- t1/2 [3]: 5.8 h

SMILES: N[C@@H](CNC(=O)N1CSC[C@H]1C(=O)NCC(=O)O)C(=O)O
- half-life at 1 µM [3]: 30.6 h
- half-life at 1 µM [7]: 116 h

SMILES: N[C@@H](CNC(=O)N[C@@H](CS)C(=O)NCC(=O)O)C(=O)O
- Activity [8]: Active
- Activity [9]: 21.76%
- Time [10]: 6.9 s
- Activity [11]: 90.8%
- half-life at 1 µM ([1]; CD-1, mouse, gastric phase of gastrointestinal tract): 28.8 h
- half-life at 1 µM ([2]; CD-1, mouse, intestinal phase of gastrointestinal tract): 1.28 h
- half-life at 1 µM [3]: 0.23 h
- half-life at 1 µM [12]: 1.51 h
- half-life at 1 µM [7]: 0.02 h
- AUC [13]: 8.06 nmol·h
- Activity [14]: Active
- Activity [15]: Active
- repetitive arm entries [16]: 0.5

SMILES: N[C@@H](CNC(=O)N1C(=O)SC[C@H]1C(=O)NCC(=O)O)C(=O)O
- t1/2 [3]: 25.57 h

The next lines start with results.

- t1/2 [3]: 61.32 h
SMILES: CCOC(=O)SC[C@H](NC(=O)NC[C@H](N)C(=O)OC1CCCC1)C(=O)NCC(=O)OC1CCCC1

- t1/2 [1]: 4.87 h
- t1/2 [2]: 5.24 h
- t1/2 [3]: 72.2 h
- Stability [4]: Stable
- repetitive arm entries [5]: 1.8
SMILES: Cl.N[C@@H](CNC(=O)N[C@@H](CS)C(=O)NCC(=O)OC1CCCC1)C(=O)OC1CCCC1
- Activity [6]: Active

- t1/2 [1]: 27.7 h
- t1/2 [2]: 38.5 h
- t1/2 [3]: 47.14 h
SMILES: CCOC(=O)SC[C@H](NC(=O)NC[C@H](N)C(=O)O)C(=O)NCC(=O)O
